Source: ChEMBL document CHEMBL4385668, “Synthesis and in vitro anticancer activity of new gemcitabine-nucleoside analogue dimers containing methyltriazole or ester-methyltriazole linker” (Bioorg Med Chem Lett, 2019)

Legend:
[1] = tested on: HeLa; assay: Cytotoxicity in human HeLa cells assessed as reduction in cell viability incubated for 72 hrs by SRB assay; assay type: functional, cell-based
Summary of the method: (§1)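 SRB assay of cell viability in human cancer lines (HeLa, KB, A549, U87, HepG2) and normal dermal fibroblasts (HDF). IC50 values are […] of three independent experiments.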

[2] = tested on: KB; assay: Cytotoxicity in human KB cells assessed as reduction in cell viability incubated for 72 hrs by SRB assay; assay type: functional, cell-based; summary of the method: as §1
[3] = tested on: A549; assay: Cytotoxicity in human A549 cells assessed as reduction in cell viability incubated for 72 hrs by SRB assay; assay type: functional, cell-based; settings: A549, 72 h; summary of the method: as §1
[4] = tested on: U-87 MG; assay: Cytotoxicity in human U87 cells assessed as reduction in cell viability incubated for 72 hrs by SRB assay; assay type: functional, cell-based, U-87MG ATCC; summary of the method: as §1
[5] = tested on: HepG2; assay: Cytotoxicity in human HepG2 cells assessed as reduction in cell viability incubated for 72 hrs by SRB assay; assay type: functional, cell-based; settings: HepG2, 72 h; summary of the method: as §1
[6] = tested on: NHDF; assay: Cytotoxicity in human NHDF cells assessed as reduction in cell viability incubated for 72 hrs by SRB assay; assay type: cell-based; summary of the method: as §1
[7] = Drug level in human HeLa cells treated with 1-(3'-Deoxythymidin-3'-yl)-4-[methyloxycarbonyl-(2'-deoxy-2',2'-difluorocytidin-4N-yl)]-1H-1,2,3-triazole assessed as compound release incubated for 12 hrs by HPLC/MS method; assay type: ADME, cell-based
Summary of the method: (§2)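 HeLa cells were incubated with the dimer at 37 °C for 12 h. Cell lysate was analysed by HPLC/MS for released gemcitabine, the deamination product dFdU and the thymidine-triazole fragment. A separately synthesized sample of the thymidine-triazole fragment was used as the reference.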

[8] = Selectivity index, ratio of IC50 for cytotoxicity in human NHDF cells to IC50 for cytotoxicity in human HeLa cells
Summary of the method: (§3)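 Selectivity index is the IC50 in normal HDF fibroblasts divided by the IC50 in the given cancer line.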

[9] = Selectivity index, ratio of IC50 for cytotoxicity in human NHDF cells to IC50 for cytotoxicity in human KB cells; summary of the method: as §3
[10] = Selectivity index, ratio of IC50 for cytotoxicity in human NHDF cells to IC50 for cytotoxicity in human A549 cells; summary of the method: as §3
[11] = Selectivity index, ratio of IC50 for cytotoxicity in human NHDF cells to IC50 for cytotoxicity in human U87 cells; summary of the method: as §3
[12] = Selectivity index, ratio of IC50 for cytotoxicity in human NHDF cells to IC50 for cytotoxicity in human HepG2 cells; summary of the method: as §3
[13] = Drug metabolism in human HeLa cells assessed as gemcitabine release incubated for 12 hrs by HPLC/MS method; assay type: ADME, cell-based; summary of the method: as §2
[14] = Drug metabolism in human HeLa cells assessed as 2',2'-difluoro-2'-deoxyuridine release incubated for 12 hrs by HPLC/MS method; assay type: ADME, cell-based; summary of the method: as §2

Drug uptake [7]	Drug metabolism [13]	Drug metabolism [14]	SMILES	IC50 [1]	IC50 [2]	IC50 [3]	IC50 [4]	IC50 [5]	IC50 [6]	Ratio IC50 [8]	Ratio IC50 [9]	Ratio IC50 [10]	Ratio IC50 [11]	Ratio IC50 [12]
–	–	–	Cc1cn([C@H]2C[C@H](O)[C@@H](Cn3cc(CNc4ccn([C@@H]5O[C@H](CO)[C@@H](O)C5(F)F)c(=O)n4)nn3)O2)c(=O)[nH]c1=O	129 µM	131 µM	126 µM	128 µM	130 µM	152 µM	–	–	–	–	–
Active	–	–	Cc1cn([C@H]2C[C@H](n3cc(CO)nn3)[C@@H](CO)O2)c(=O)[nH]c1=O	–	–	–	–	–	–	–	–	–	–	–
–	–	–	O=C(Nc1ccn([C@@H]2O[C@H](CO)[C@@H](O)C2(F)F)c(=O)n1)OCc1cn(C[C@H]2O[C@@H](n3ccc(NC(=O)OCc4ccccc4)nc3=O)C(F)(F)[C@@H]2O)nn1	1.98 µM	2.01 µM	2.11 µM	2.14 µM	2.21 µM	8.12 µM	4.1	4.04	3.85	3.79	3.67
–	–	–	CC(C)(C)OC(=O)O[C@@H]1[C@@H](Cn2cc(CNc3ccn([C@@H]4O[C@H](CO)[C@@H](O)C4(F)F)c(=O)n3)nn2)O[C@@H](n2ccc(NC(=O)OCc3ccccc3)nc2=O)C1(F)F	3.12 µM	3.09 µM	3.24 µM	3.81 µM	3.93 µM	8.12 µM	2.6	2.63	2.51	2.13	2.07
–	–	–	O=C(Nc1ccn([C@@H]2O[C@H](Cn3cc(CNc4ccn([C@@H]5O[C@H](CO)[C@@H](O)C5(F)F)c(=O)n4)nn3)[C@@H](OC(=O)c3ccccc3)C2(F)F)c(=O)n1)c1ccccc1	5.41 µM	5.34 µM	6.01 µM	5.5 µM	5.82 µM	14.2 µM	–	–	–	–	–
–	–	–	Nc1ccn([C@@H]2O[C@H](Cn3cc(COC(=O)Nc4ccn([C@@H]5O[C@H](CO)[C@@H](O)C5(F)F)c(=O)n4)nn3)[C@@H](O)C2(F)F)c(=O)n1	12.4 µM	11.3 µM	11.4 µM	12.6 µM	10.8 µM	15.8 µM	–	–	–	–	–
–	–	–	CC(C)(C)OC(=O)O[C@@H]1[C@@H](Cn2cc(CNc3ccn([C@@H]4O[C@H](CO)[C@@H](O)C4(F)F)c(=O)n3)nn2)O[C@@H](n2ccc(N)nc2=O)C1(F)F	4.11 µM	4.09 µM	4.23 µM	4.54 µM	5.19 µM	10.9 µM	2.65	2.67	2.58	2.4	2.1
–	–	–	Cc1cn([C@H]2C[C@H](OC(=O)OC(C)(C)C)[C@@H](Cn3cc(CNc4ccn([C@@H]5O[C@H](CO)[C@@H](O)C5(F)F)c(=O)n4)nn3)O2)c(=O)[nH]c1=O	6.3 µM	7.07 µM	6.07 µM	6.97 µM	6.34 µM	14.2 µM	–	–	–	–	–
–	–	–	Cc1cn([C@H]2C[C@H](O)[C@@H](Cn3cc(COC(=O)Nc4ccn([C@@H]5O[C@H](CO)[C@@H](O)C5(F)F)c(=O)n4)nn3)O2)c(=O)[nH]c1=O	13.5 µM	13.1 µM	13.4 µM	13.5 µM	14.6 µM	16.9 µM	–	–	–	–	–
–	–	–	CC(C)(C)OC(=O)O[C@@H]1[C@@H](Cn2cc(COC(=O)Nc3ccn([C@@H]4O[C@H](CO)[C@@H](O)C4(F)F)c(=O)n3)nn2)O[C@@H](n2ccc(N)nc2=O)C1(F)F	2.01 µM	2.12 µM	2.17 µM	2.21 µM	2.34 µM	8.81 µM	4.38	4.16	4.06	3.99	3.77
–	–	–	CC(C)(C)OC(=O)O[C@H]1C[C@H](n2cc(F)c(=O)[nH]c2=O)O[C@@H]1Cn1cc(CNc2ccn([C@@H]3O[C@H](CO)[C@@H](O)C3(F)F)c(=O)n2)nn1	4.68 µM	4.62 µM	5.86 µM	4.73 µM	5.71 µM	13.7 µM	2.94	2.97	2.35	2.91	2.41
–	–	–	Nc1ccn([C@@H]2O[C@H](Cn3cc(CNc4ccn([C@@H]5O[C@H](CO)[C@@H](O)C5(F)F)c(=O)n4)nn3)[C@@H](O)C2(F)F)c(=O)n1	16.2 µM	15.9 µM	16.1 µM	16.5 µM	15.1 µM	29.3 µM	–	–	–	–	–
–	–	–	O=C(Nc1ccn([C@@H]2O[C@H](CO)[C@@H](O)C2(F)F)c(=O)n1)OCc1cn(C[C@H]2O[C@@H](n3cc(F)c(=O)[nH]c3=O)C[C@@H]2O)nn1	6.7 µM	6.52 µM	8.01 µM	7.56 µM	7.66 µM	10.2 µM	–	–	–	–	–
–	–	–	O=C(Nc1ccn([C@@H]2O[C@H](CO)[C@@H](O)C2(F)F)c(=O)n1)OCc1cn(C[C@H]2O[C@@H](n3ccc(NC(=O)c4ccccc4)nc3=O)C(F)(F)[C@@H]2OC(=O)c2ccccc2)nn1	3.22 µM	3.13 µM	3.32 µM	3.41 µM	3.51 µM	9.12 µM	2.83	2.91	2.75	2.67	2.6
–	–	–	CC(C)(C)OC(=O)O[C@@H]1[C@@H](Cn2cc(COC(=O)Nc3ccn([C@@H]4O[C@H](CO)[C@@H](O)C4(F)F)c(=O)n3)nn2)O[C@@H](n2ccc(NC(=O)OCc3ccccc3)nc2=O)C1(F)F	0.97 µM	0.95 µM	0.83 µM	1.09 µM	1.01 µM	4.69 µM	4.83	4.94	5.65	4.3	4.64
Active	–	–	Nc1ccn([C@@H]2O[C@H](CO)[C@@H](O)C2(F)F)c(=O)n1 [GEMCITABINE]	9.42 µM	8.21 µM	5.05 µM	5.21 µM	4.9 µM	19.4 µM	2.07	2.37	3.85	3.73	3.97
–	–	–	Cc1cn([C@H]2C[C@H](N=[N+]=[N-])[C@@H](CO)O2)c(=O)[nH]c1=O [ZIDOVUDINE]	10.8 µM	9.77 µM	11.9 µM	11.9 µM	13 µM	14.4 µM	1.34	1.48	1.22	1.21	1.11
–	–	–	Cc1cn([C@H]2C[C@H](OC(=O)OC(C)(C)C)[C@@H](Cn3cc(COC(=O)Nc4ccn([C@@H]5O[C@H](CO)[C@@H](O)C5(F)F)c(=O)n4)nn3)O2)c(=O)[nH]c1=O	9.65 µM	10.7 µM	8.5 µM	9.68 µM	11.1 µM	15 µM	–	–	–	–	–
–	–	–	Nc1ccn([C@@H]2O[C@H](CO)[C@@H](O)[C@@H]2O)c(=O)n1 [CYTARABINE]	–	–	3.47 µM	2.88 µM	–	4.99 µM	1.41	1.23	1.44	1.73	1.75
–	–	–	O=c1[nH]c(=O)n([C@H]2C[C@H](O)[C@@H](CO)O2)cc1F [FLOXURIDINE]	–	–	5.91 µM	6.14 µM	–	13.1 µM	2.01	1.5	2.21	2.13	1.47
–	–	–	O=c1[nH]c(=O)n([C@H]2C[C@H](O)[C@@H](Cn3cc(CNc4ccn([C@@H]5O[C@H](CO)[C@@H](O)C5(F)F)c(=O)n4)nn3)O2)cc1F	78.9 µM	81.5 µM	79.3 µM	80.3 µM	78.9 µM	106 µM	–	–	–	–	–
–	–	–	O=C(Nc1ccn([C@@H]2O[C@H](Cn3cc(CNc4ccn([C@@H]5O[C@H](CO)[C@@H](O)C5(F)F)c(=O)n4)nn3)[C@@H](O)C2(F)F)c(=O)n1)OCc1ccccc1	4.23 µM	4.14 µM	4.31 µM	4.45 µM	4.64 µM	10.1 µM	2.39	2.44	2.34	2.27	2.18
–	Metabolite_Detected	Metabolite_Notdetected	Cc1cn([C@H]2C[C@H](n3cc(CNc4ccn([C@@H]5O[C@H](CO)[C@@H](O)C5(F)F)c(=O)n4)nn3)[C@@H](CO)O2)c(=O)[nH]c1=O	10.9 µM	12.2 µM	10.6 µM	10.8 µM	12.2 µM	17.8 µM	–	–	–	–	–
